Tests used:
[1] = Drug level in Abutilon theophrasti (velvetleaf) at growth inhibition I50 level rate measured 7 days post treatment; format: organism-based; conditions: in vivo, read-out: Drug uptake
Outline: (§1)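 Greenhouse plants (28/22 °C, 13 h photoperiod) were sprayed with glyphosate at each species' I50 rate, with Tween 20-treated controls. Shoots were cut at 7 DAT and rinsed to remove surface herbicide. Pooled ground tissue (1 g) was water-extracted twice with sonication, acidified, and washed with methylene chloride. Extracts were derivatized with heptafluorobutanol/TFAA (90 °C, 1 h) and measured by GC-MS against derivatized standards, in duplicate.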

[2] = tested on: Glycine max; test: Induction of shikimate accumulation in non glyphosate-resistant Glycine max (soybean) at growth inhibition I50 level rate measured 7 days post treatment (reference value: 27 ug/g tissue); format: functional
Outline: (§2)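 Plants were sprayed in the greenhouse at each species' I50 rate, with Tween 20 controls. Shoots were harvested at 7 DAT and rinsed free of surface glyphosate. Shikimic acid was measured by HPLC on a C18 column after 0.45 µm filtration, with 100 µL injected, isocratic 98% H2O (pH 3.0)/2% MeOH, at 1 mL flow.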

[3] = tested on: Glycine max; test: Ratio of compound to AMPA level in non glyphosate-resistant Glycine max (soybean) at growth inhibition I50 level rate measured 7 days post treatment; format: organism-based; conditions: in vivo, 168 h
Outline: (§3)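 Greenhouse plants (28/22 °C, 13 h photoperiod) were sprayed at each species' I50 rate with Tween 20 controls. Shoots were clipped 7 DAT and washed free of surface herbicide. Pooled ground tissue (1 g) was extracted twice with water under sonication. Extracts were derivatized with heptafluorobutanol/trifluoroacetic anhydride (90 °C, 1 h). Glyphosate and AMPA were quantified by GC-MS against derivatized standard curves, in duplicate.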

[4] = tested on: Lolium multiflorum; test: Growth inhibition of Lolium multiflorum (Italian ryegrass) measured 7 days post treatment; format: functional
[5] = tested on: Pueraria montana var. lobata; test: Ratio of compound to AMPA level in Pueraria montana var. lobata ( kudzu) at growth inhibition I50 level rate measured 7 days post treatment; format: organism-based; conditions: in vivo, 168 h; outline: as §3
[6] = Drug level in Pueraria montana var. lobata ( kudzu) at growth inhibition I50 level rate measured 7 days post treatment; format: organism-based; conditions: in vivo, read-out: Drug uptake; outline: as §1
[7] = Drug level in Vigna unguiculata (cowpea) at growth inhibition I50 level rate measured 7 days post treatment; format: organism-based; conditions: in vivo, read-out: Drug uptake; outline: as §1
[8] = tested on: Zea mays; test: Induction of shikimate accumulation in glyphosate-resistant Zea mays (maize) at growth inhibition I50 level rate measured 7 days post treatment (reference value: 241 ug/g tissue); format: functional; outline: as §2
[9] = tested on: Sesbania herbacea; test: Drug level in Sesbania herbacea assessed as AMPA level at growth inhibition I50 level rate measured 7 days post treatment; format: organism-based; conditions: in vivo, 168 h, BLD = below limit of detection; outline: as §1
[10] = tested on: Glycine max; test: Drug level in non glyphosate-resistant Glycine max (soybean) assessed as AMPA level at growth inhibition I50 level rate measured 7 days post treatment; format: organism-based; conditions: in vivo, 168 h; outline: as §1
[11] = tested on: Abutilon theophrasti; test: Growth inhibition of Abutilon theophrasti (velvetleaf) measured 14 days post treatment
[12] = tested on: Senna obtusifolia; test: Ratio of compound to AMPA level in Senna obtusifolia (sicklepod) at growth inhibition I50 level rate measured 7 days post treatment; format: organism-based; conditions: in vivo, 168 h; outline: as §3
[13] = Drug level in Senna obtusifolia (sicklepod) at growth inhibition I50 level rate measured 7 days post treatment; format: organism-based; conditions: in vivo, read-out: Drug uptake; outline: as §1
[14] = tested on: Pueraria montana var. lobata; test: Drug level in Pueraria montana var. lobata ( kudzu) assessed as AMPA level at growth inhibition I50 level rate measured 7 days post treatment; format: organism-based; conditions: in vivo, 168 h; outline: as §1
[15] = tested on: Desmanthus illinoensis; test: Drug level in Desmanthus illinoensis (Illinois bundleflower) assessed as AMPA level at growth inhibition I50 level rate measured 7 days post treatment; format: organism-based; conditions: in vivo, 168 h; outline: as §1
[16] = tested on: Glycine max; test: Induction of shikimate accumulation in glyphosate-resistant Glycine max (soybean) at growth inhibition I50 level rate measured 7 days post treatment (reference value: 65 ug/g tissue); format: functional; outline: as §2
[17] = tested on: Glycine max; test: Ratio of compound to AMPA level in glyphosate-resistant Glycine max (soybean) at growth inhibition I50 level rate measured 7 days post treatment; format: organism-based; conditions: in vivo, 168 h; outline: as §3
[18] = Drug level in non glyphosate-resistant Glycine max (soybean) at growth inhibition I50 level rate measured 7 days post treatment; format: organism-based; conditions: in vivo, read-out: Drug uptake; outline: as §1
[19] = tested on: Abutilon theophrasti; test: Drug level in Abutilon theophrasti (velvetleaf) assessed as AMPA level at growth inhibition I50 level rate measured 7 days post treatment; format: organism-based; conditions: in vivo, 168 h, BLD = below limit of detection; outline: as §1
[20] = tested on: Erigeron canadensis; test: Induction of shikimate accumulation in Conyza canadensis (horseweed) at growth inhibition I50 level rate measured 7 days post treatment (reference value: 251 ug/g tissue); format: functional; outline: as §2
[21] = tested on: Zea mays; test: Drug level in glyphosate-resistant Zea mays (maize) assessed as AMPA level at growth inhibition I50 level rate measured 7 days post treatment; format: organism-based; conditions: in vivo, 168 h, BLD = below limit of detection; outline: as §1
[22] = tested on: Senna obtusifolia; test: Growth inhibition of Senna obtusifolia (sicklepod) measured 14 days post treatment
[23] = tested on: Erigeron canadensis; test: Growth inhibition of Conyza canadensis (horseweed) measured 7 days post treatment; format: functional
[24] = tested on: Desmanthus illinoensis; test: Growth inhibition of Desmanthus illinoensis (Illinois bundleflower) measured 7 days post treatment; format: functional
[25] = tested on: Vigna unguiculata; test: Growth inhibition of Vigna unguiculata (cowpea) measured 14 days post treatment
[26] = tested on: Senna obtusifolia; test: Drug level in Senna obtusifolia (sicklepod) assessed as AMPA level at growth inhibition I50 level rate measured 7 days post treatment; format: organism-based; conditions: in vivo, 168 h; outline: as §1
[27] = tested on: Glycine max; test: Drug level in glyphosate-resistant Glycine max (soybean) assessed as AMPA level at growth inhibition I50 level rate measured 7 days post treatment; format: organism-based; conditions: in vivo, 168 h; outline: as §1
[28] = tested on: Lolium multiflorum; test: Drug level in Lolium multiflorum (Italian ryegrass) assessed as AMPA level at growth inhibition I50 level rate measured 7 days post treatment; format: organism-based; conditions: in vivo, 168 h, BLD = below limit of detection; outline: as §1
[29] = tested on: Vigna unguiculata; test: Drug level in Vigna unguiculata (cowpea) assessed as AMPA level at growth inhibition I50 level rate measured 7 days post treatment; format: organism-based; conditions: in vivo, 168 h; outline: as §1
[30] = Drug level in glyphosate-resistant Glycine max (soybean) at growth inhibition I50 level rate measured 7 days post treatment; format: organism-based; conditions: in vivo, read-out: Drug uptake; outline: as §1

`O=C(O)CNCP(=O)(O)O` [GLYPHOSATE] gave a concentration at 168 h [1] of 678 ng/g, an Activity [2] of 15251 µg/g and a Ratio [3] of 38. For the same molecule, the I50 [4] was 220 gAi/ha, the Ratio [5] was 19 and the concentration at 168 h [6] was 5560 ng/g. For the same molecule, the concentration at 168 h [7] was 26800 ng/g, the Activity [8] was 245 µg/g and the Drug uptake [9] was “BLD”. For the same molecule, the Drug uptake [10] was 668 ng/g, the I50 [11] was 122 gAi/ha and the Ratio [12] was 4. The concentration at 168 h [13] was 6410 ng/g, the Drug uptake [14] was 297 ng/g and the Drug uptake [15] was 1513 ng/g. It also gave an Activity [16] of 53 µg/g, a Ratio [17] of 49 and a concentration at 168 h [18] of 25000 ng/g. The Drug uptake [19] was “BLD”, the Activity [20] was 9101 µg/g and the Drug uptake [21] was “BLD”. For the same molecule, the I50 [22] was 252 gAi/ha, the I50 [23] was 170 gAi/ha and the I50 [24] was 272 gAi/ha. For the same molecule, the I50 [25] was 201 gAi/ha, the Drug uptake [26] was 1834 ng/g and the Drug uptake [27] was 119 ng/g. For the same molecule, the Drug uptake [28] was “BLD”, the Drug uptake [29] was 4765 ng/g and the concentration at 168 h [30] was 5830 ng/g.

From ChEMBL document CHEMBL3046087, “Aminomethylphosphonic acid accumulation in plant species treated with glyphosate” (J Agric Food Chem, 2008)
